# Bioassay records as filed in PubChem.
# RAD52 inh = inhibitors of human RAD52 DNA annealing; inhibition, % at 18.7 µM; actives 0.46% (n = 360,000); recombinant RAD52 DNA annealing, FRET fluorescence; P43351; AID 651710;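 active means every replicate showing at least 50% inhibition; inconclusive means mean inhibition at least 50% but not in every replicate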
# Target sequence (P43351 whole entry, looked up): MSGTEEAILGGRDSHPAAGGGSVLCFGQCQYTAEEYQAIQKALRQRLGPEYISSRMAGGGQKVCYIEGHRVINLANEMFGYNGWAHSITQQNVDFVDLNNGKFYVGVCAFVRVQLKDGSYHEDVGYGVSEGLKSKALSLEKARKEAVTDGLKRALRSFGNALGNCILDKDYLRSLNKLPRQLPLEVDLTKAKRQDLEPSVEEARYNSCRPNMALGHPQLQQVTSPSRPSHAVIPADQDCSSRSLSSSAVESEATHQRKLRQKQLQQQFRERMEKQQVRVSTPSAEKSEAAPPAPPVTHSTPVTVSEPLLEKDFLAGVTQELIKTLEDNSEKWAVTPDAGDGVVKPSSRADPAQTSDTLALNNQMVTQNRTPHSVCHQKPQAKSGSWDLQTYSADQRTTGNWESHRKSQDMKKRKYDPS
# FID counter = counter-screen for HCV NS3 helicase inhibitors: DNA intercalator displacement; inhibition, % at 7.9 µM; actives 0.17% (n = 290,000); DNA fluorescent intercalator displacement, fluorescence; in the data active means inhibition above about 37%;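 further: 0% = vehicle and 100% = reference compound; higher means more ethidium bromide displaced from hairpin DNA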
# Apaf-1 inh = human Apaf-1 inhibition; O14727; reconstituted apoptosome caspase-3 activity, DEVD-Rh110 fluorescence; inhibition, % at 20 µM; actives 0.71% (n = 330,000); active means inhibition of at least 40% at 20 µM;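 further: plate controls were DMSO wells for no effect and DEVD-CHO caspase inhibitor wells for full effect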
#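 Material: reconstituted apoptosome with Apaf-1, cytochrome c, caspase-9, procaspase-3, dATP. Technique: Rh110 fluorescence intensity. Buffer or medium: pH 7.5 Hepes buffer with CHAPS, BSA, DTT. Times: 30 min plus 50 min, RT.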
# UBC13 polyUb = inhibitors of human UBC13 polyubiquitin chain formation; AID 485273; TR-FRET; P61088; actives 0.47% (n = 330,000); inhibition, % at 20 µM; in the data active means inhibition above about 45%, passing the limit was not always enough; inconclusive means no clear call, values can overlap the other calls
# Target sequence (P61088 whole entry, looked up): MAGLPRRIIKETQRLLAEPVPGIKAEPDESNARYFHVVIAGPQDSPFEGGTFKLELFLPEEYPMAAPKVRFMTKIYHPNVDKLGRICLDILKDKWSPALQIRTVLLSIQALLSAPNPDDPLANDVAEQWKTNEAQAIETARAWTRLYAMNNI
# Neddylation inh = blocks human cullin neddylation; P61081+Q13564; AID 651699; TR-FRET cullin neddylation, biochemical; actives 0.58% (n = 360,000); calls only at 25 µM; in the data active means inhibition above about 36%
# RAD54 inh = blocks human RAD54 Holliday junction branch migration | Q92698 | FAM/BHQ fluorescence | inhibition, % at 10.4 µM | actives 0.14% (n = 360,000) | AID 602329;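 active means mean normalized replicate activity at least 40 and at least half of replicates scoring 40 or more; inconclusive means only one of the two criteria met; inactive means mean below 40 and under half of replicates reaching 40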;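 further: 0% = median of neutral control wells and 100% = median of positive control wells; inhibitors cause a drop in the FAM fluorescence signal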
# Starred values were filed as active, the others as inactive; i = inactive; ? = inconclusive; nt = not tested or not shown; + = active, no number; ! = not confirmed by another sample. A selection: hits, their analogues and other compounds. The true share with any hit is near 1.6%.
SMILES,RAD52 inh,FID counter,Apaf-1 inh,UBC13 polyUb,Neddylation inh,RAD54 inh
COc1cc(-c2cc(C(=O)N3CCCCCC3)c3ccccc3n2)cc(OC)c1OC,2,nt,7,8,+,-1
O=C(C[C@@H]1C[C@H]2c3cc(NC(=O)C4CCOCC4)ccc3O[C@H]2[C@@H](CO)O1)NCc1ccccc1,0,nt,nt,nt,nt,8
COc1ccc(/C(C)=N/NC(=O)c2cccc(S(=O)(=O)N3CCCC3)c2)c(O)c1,-8,nt,11,5,+,-8
O=C(CN1CCOCC1)NCC[C@H]1CC[C@@H](NC(=O)Nc2ccc(C(F)(F)F)cc2)[C@@H](CO)O1,-3,nt,nt,nt,nt,-1
CN1CCN(c2ccc(S(=O)(=O)N3CCCCC3)cc2NC(=O)/C=C/c2ccc(OC(F)F)cc2)CC1,29,nt,29,21,i,0
C[C@H](CO)N1C[C@H](C)[C@H](CN(C)S(=O)(=O)c2ccc(Cl)cc2)Oc2ccc(NC(=O)CCCN(C)C)cc2C1=O,21,nt,nt,nt,nt,17
C/C=C/c1ccc([C@@H]2[C@@H](CO)N3C(=O)CN(C(=O)NC4CCCC4)C[C@@H]23)cc1,13,nt,nt,nt,nt,nt
O=S(=O)(NC1CCCC1)c1ccc(S(=O)(=O)NC2CCCC2)cc1,nt,-12,-14,11,i,-10
COc1ccc(C(CNC(=O)c2oc3ccc(OC)cc3c2C)N2CCCC2)cc1 (stereo not given),-53,nt,16,43,+,-8
C#CCOCCOCCOCCNc1nc(N2CCN(C(=O)Cn3cc(CC(C)O)nn3)CC2)nc(N2CCN(C(=O)[C@H](CCCCN)n3cc(CCC(=O)O)nn3)CC2)n1 (stereo not given in full),-9,-23,5,-3,i,-9
CN(CCNC(=O)c1cc2c(=O)n(C)c3ccccc3c2n1C)Cc1ccccc1,15,13,5,32,i,52*
Cc1ccc(F)c(NC(=S)Nc2cccc3ccccc23)c1,-18,1,78*,-30,i,9
COc1cc2[nH]c(=S)nc(NC3CCCCCC3)c2cc1OC,58*,-16,2,36,i,nt
Cc1cc(C)c(C)c(S(=O)(=O)N2CCC(C(=O)NNC(=O)c3ccccc3O)CC2)c1C,-11,nt,1,4,+,1
COc1cccc(Nc2nc3ccccc3n3nnnc23)c1,nt,1,20,4,+,11
COc1ccc2[nH]c(=O)c(-c3nnn(-c4ccc(F)cc4)n3)cc2c1,-25,nt,4,-8,i,-4
C[C@H](CO)N1C[C@H](C)[C@@H](CN(C)Cc2ccc(Cl)c(Cl)c2)Oc2ccc(NC(=O)CCCN(C)C)cc2CC1=O,59*,nt,nt,nt,nt,20
CO[C@@H]1CN(C)C(=O)c2ccc(NC(C)=O)cc2OC[C@@H](C)N(C(=O)C2CCCCC2)C[C@H]1C,5,nt,nt,nt,nt,5
COc1cccc(NC(=O)c2cc(C(=O)Nc3cccc(OC)c3)n(C)n2)c1,-12,-22,41*,4,i,10
COc1ccc2cc3cc(C(=O)NCCCN4CCOCC4)oc3nc2c1,nt,23,4,1,nt,60*
O=C1CC(c2ccc(F)cc2)CC(O)=C1C1NCCc2ccccc21 (stereo not given),nt,2,-2,5,i,-10
CC(=O)N1[C@@H]2c3cccc(=O)n3C[C@H]1[C@H](CO)[C@H]2C(=O)NCC1CCCCC1,63*,nt,nt,nt,nt,14
CN(C)C(CNC(=O)c1ccc2[nH]c(=O)c(=O)[nH]c2c1)c1ccco1 (stereo not given),-16,nt,-11,1,+,-1
CC1=NN(c2ccccc2)C(=O)/C1=C/C=C/C=C/N(C)C,-317,-23,25,i,i,nt
O=C(Nc1cccc(F)c1)N1[C@@H]2CNC[C@H]1C2c1ccc(-c2cccc(F)c2)cc1 (stereo not given in full),54*!,nt,nt,nt,nt,nt
SMILES,RAD52 inh,FID counter,Apaf-1 inh,UBC13 polyUb,Neddylation inh,RAD54 inh
CN(C)CC(=O)N1CCCCN2[C@@H](CO)[C@@H](c3ccc(/C=C/c4ccccc4)cc3)[C@@H]2C1,71*,nt,nt,nt,nt,20
Cc1noc(C)c1NC(=O)N(C)C[C@@H]1Oc2ccc(NC(=O)CCCCCC(=O)Nc3ccccc3N)cc2C(=O)N([C@@H](C)CO)C[C@H]1C,9,nt,nt,nt,nt,nt
CC(=O)c1c(NCc2ccccc2)nc(=O)n(-c2ccccc2)c1C,nt,-11,1,-1,i,8
Nc1nonc1C(=O)NCCNCc1cc(Br)ccc1OCc1ccccc1F,nt,40*,18,4,i,10
C#CCOCCOCCOCCNc1nc(N2CCN(C(=O)C(Cc3cc4ccccc4[nH]3)n3cc(C(N)Cc4ccc(O)cc4)nn3)CC2)nc(N2CCN(C(=O)C(Cc3cc4ccccc4[nH]3)n3cc(C(N)Cc4ccc(O)cc4)nn3)CC2)n1 (stereo not given),nt,52*,nt,nt,nt,nt
CC(=O)c1ccc(NC(=O)c2ccc3nc(-c4ccco4)c(-c4ccco4)nc3c2)cc1,nt,-21,52*,28,i,-10
O=C(OCC(=O)N1CCOCC1)c1cc(-c2ccccc2)nc2ccccc12,-6,nt,19,8,i,-1
COc1ccccc1CN1C[C@@H]2N[C@H](C1)C2c1ccc(/C=C/c2ccccc2)cc1 (stereo not given in full),68*,nt,nt,nt,nt,nt
O=C1O[C@@H](c2ccccc2)[C@@H](c2ccccc2)N2[C@@H](c3ccccc3OCCO)[C@]3(C(=O)Nc4ccc(C#CCCO)cc43)[C@@H](C(=O)N3CCN(c4ncccn4)CC3)[C@H]12,76*,nt,nt,nt,nt,-2
C#CCOCCOCCOCCNc1nc(N2CCOCC2)nc(N2CCN(C(=O)[C@H](CCCCN)n3cc([C@@H](N)C(C)CC)nn3)CC2)n1 (stereo not given in full),4,38*,2,23,i,-2
O=C(c1ccncc1)N1C[C@H]2[C@@H](c3ccccc31)[C@@H](CO)N2C(=O)c1ccncc1,-13,nt,nt,nt,nt,0
CN(C)CCCN(C(=O)c1cc(-c2cccs2)nc2ccccc12)c1nc2ccc(F)cc2s1,-6,40*,25,18,i,-2
COc1ccccc1Cn1c(=O)oc2ccccc21,-7,nt,nt,nt,i,8
O=C(N1CCOCC1)N1CCN(CC(O)COc2ccc3ccccc3c2)CC1 (stereo not given),nt,-12,3,2,i,-2
CC(C)n1cnc2c(Nc3ccc(C(=O)O)cc3)nc(Cl)nc21,0,nt,-6,9,i,-6
O=C1NCCCC2c3cc(O)c4ccccc4c3OC12N1CCCCC1 (stereo not given),nt,-9,93*,-36,nt,nt
CC=Cc1ccc2n(c1=O)C[C@H]1[C@H](CO)[C@@H](C(=O)N3CCc4ccccc4C3)N(C(=O)COC)[C@@H]21 (mixture of isomers),-5,nt,nt,nt,nt,nt
C=CC[n+]1ccn(-c2nc3ccccc3nc2[N-]S(=O)(=O)c2cccs2)c1,-19,36,10,19,+,nt
Cc1cccn2c(=O)c3cc(C(=O)NCC4CCCO4)c(=N)n(CCN4CCOCC4)c3nc12 (stereo not given),20,-16,0,6,nt,42
C#CCOCCOCCOCCNc1nc(N2CCN(C(=O)C([C@@H](C)O)n3cc([C@@H](N)CCCCN)nn3)CC2)nc(N2CCN(C(=O)[C@H](CC(N)=O)n3cc(C(N)[C@@H](C)CC)nn3)CC2)n1 (stereo not given in full),15,nt,0,21,i,-32
O=C1O[C@@H](c2ccccc2)[C@@H](c2ccccc2)N2[C@@H](c3ccc(OCCO)cc3)[C@]3(C(=O)Nc4ccc(C#CCCO)cc43)[C@@H](C(=O)N3CCN(c4ncccn4)CC3)[C@H]12,52*,nt,nt,nt,nt,-1
